Results: publication PMC3690177 (Bioorganic & medicinal chemistry letters, 2008)

Legend:
Swiss mice [1] = assay: Formalin plantar test with; format: in vivo, mouse; conditions: for Effect on analgesic effects of methanandamide in formalin test: 30 min before intraplantar formalin with mAEA 50 μg
Method in brief: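 Swiss mice were pretreated i.p. with vehicle, test compound (20 mg-kg−1) or CB1 antagonist (2 mg-kg−1). Intraplantar formalin followed 30 min later, with or without co-injected (R)-methanandamide (50 μg). Nociception was scored in the first phase (0–15 min) and second phase (15–45 min). n = 8–13. Analysis was repeated-measures ANOVA with Bonferroni tests. Error bars are SEM.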

CB1 receptors = CB1 receptors (Rattus norvegicus, UniProt P20272); assay: GTPγS binding in rat cerebellar membrane preparations; format: biochemical; conditions: absence of WIN55,212-2; 100 nM–10 μM; data not shown
mice [2] = assay: Motor activity in mice; format: in vivo, mouse; conditions: 20 mg-kg−1 i.p.; data not shown
mice [3] = assay: WIN55,212-2-induced catalepsy, ring catalepsy test; format: in vivo, mouse; conditions: for Effect on WIN55,212-2-induced catalepsy: 30 min prior to WIN55,212-2 5 mg-kg−1
Method in brief: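 Mice were pretreated i.p. with vehicle, test compound (20 mg-kg−1) or CB1 antagonist (5 mg-kg−1). After 30 min they received vehicle or WIN55,212-2 (5 mg-kg−1, i.p.). Cataleptic behaviour was scored 30 min after the WIN55,212-2 injection. n = 6. Analysis was ANOVA with Bonferroni post hoc tests. Error bars are SEM.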

Swiss mice [4] = assay: Food intake over 24 h in Swiss mice; format: in vivo, mouse; conditions: 30 min before dark onset; for Effect on total food consumption: 20 mg-kg−1 i.p.
Method in brief: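 Male Swiss mice were dosed i.p. with test compound (5 or 20 mg-kg−1) or vehicle 30 min before dark onset. Cumulative food intake was monitored for 24 h. n = 12 per group. Data were analysed by 2-way repeated-measures ANOVA with Bonferroni post hoc test. Error bars are SEM.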

[5] = Drug levels in plasma and tissues after systemic administration; format: in vivo, mouse
ob/ob mice = assay: Food intake and body-weight gain in ob/ob mice, daily treatment for 2 weeks; format: in vivo, mouse; conditions: 20 mg-kg−1 i.p. once daily for 2 weeks
Method in brief: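 Genetically obese ob/ob mice received test compound (20 mg-kg−1, i.p.) or vehicle once daily for 2 weeks. Food intake was recorded, and body weight was expressed as % change from day 0. n = 8 per group. Analysis was 2-way repeated-measures ANOVA with Bonferroni post hoc test. Error bars are SEM.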

Swiss mice [6] = assay: WIN55,212-2-induced hypothermia; format: in vivo, mouse
Method in brief: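 Swiss mice received a first i.p. injection of vehicle, test compound (20 mg-kg−1) or CB1 antagonist (2 mg-kg−1). A second injection of WIN55,212-2 (3 mg-kg−1, i.p.) followed 30 min later. Body temperature was read 30 min after WIN55,212-2. n = 5. Analysis was ANOVA with Bonferroni post hoc tests. Error bars are SEM.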

mouse CB2 receptors = assay: cAMP accumulation in Hek-293 cells stably expressing mouse CB2 receptors; format: cell-based; conditions: isoproterenol 10 μM alone; basal 18 ± 2.4; n = 4

CB1 receptors, sequence (P20272 whole entry): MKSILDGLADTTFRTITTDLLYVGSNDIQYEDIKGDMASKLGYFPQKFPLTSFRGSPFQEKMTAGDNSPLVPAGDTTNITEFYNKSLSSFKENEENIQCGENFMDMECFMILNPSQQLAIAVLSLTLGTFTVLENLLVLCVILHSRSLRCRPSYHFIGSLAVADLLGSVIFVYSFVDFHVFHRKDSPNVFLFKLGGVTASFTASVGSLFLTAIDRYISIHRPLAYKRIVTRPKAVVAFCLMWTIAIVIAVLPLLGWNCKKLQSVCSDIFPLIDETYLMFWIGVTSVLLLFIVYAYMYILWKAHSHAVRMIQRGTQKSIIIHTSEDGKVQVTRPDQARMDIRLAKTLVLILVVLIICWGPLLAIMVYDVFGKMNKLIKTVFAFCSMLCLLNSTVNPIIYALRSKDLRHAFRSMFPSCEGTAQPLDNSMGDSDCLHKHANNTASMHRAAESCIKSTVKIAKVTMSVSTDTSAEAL

CCCCC/C=C\C/C=C\C/C=C\C/C=C\CCCC(=O)N[C@H](C)CO [(R)-methanandamide]
Effect on nocifensive behavior in the formalin plantar test (Swiss mice [1]; mAEA 50 μg co-injected with formalin): inhibits

Cc1c(C(=O)c2ccccc2)c(N)c(-c2ccccc2)n1Cc1ccc(Cl)cc1 [URB447, [4-amino-1-(4-chlorobenzyl)-2-methyl-5-phenyl-1H-pyrrol-3-yl](phenyl)methanone]
Inhibition of basal GTPγS binding (CB1 receptors): failed to inhibit | Effect on motor activity (mice [2]): did not alter | Effect on analgesic effects of methanandamide in formalin test (Swiss mice [1]; 20 mg-kg−1 i.p.): completely blocked | Effect on WIN55,212-2-induced catalepsy (mice [3]; 20 mg-kg−1 i.p.): unaffected | Effect on food intake (Swiss mice [4]; 5 mg-kg−1 i.p.): no effect | Effect on total food consumption (Swiss mice [4]): drastically reduced | Liver Cmax ([5]; 20 mg-kg−1 i.p.): 4.3 ± 0.7 nmol/g | Time of maximal tissue levels in liver ([5]; 20 mg-kg−1 i.p.): 15 min | Time of maximal tissue levels in white adipose fat ([5]; 20 mg-kg−1 i.p.): 15 min | Cmax ([5]; mouse, plasma, ip, 20 mg): 596 ± 117 nM | Tmax ([5]; mouse, plasma, ip, 20 mg): 30 min | Amount of food consumed throughout the treatment period (ob/ob mice): significant reduction | Body-weight gain (ob/ob mice): significant attenuation

Cc1c(C(=O)c2cccc3ccccc23)c2cccc3c2n1[C@H](CN1CCOCC1)CO3 [WIN55,212-2]
Body temperature effect (Swiss mice [6]; 3 mg-kg−1 i.p., 30 min after administration): maximal hypothermia | Time spent cataleptic in the ring catalepsy test (mice [3]; 5 mg-kg−1, scored 30 min later): significant increase

CC(C)NCC(O)c1ccc(O)c(O)c1 (stereo not drawn) [isoproterenol]
cAMP levels (mouse CB2 receptors): 56.2 ± 6 pmol/well

Cc1c(C(=O)NN2CCCCC2)nn(-c2ccc(Cl)cc2Cl)c1-c1ccc(Cl)cc1 [rimonabant]
Effect on WIN55,212-2-induced hypothermia (Swiss mice [6]; 2 mg-kg−1 i.p., 30 min pretreatment, WIN55,212-2 3 mg-kg−1 i.p.): attenuated | Effect on analgesic effects of methanandamide in formalin test (Swiss mice [1]; 2 mg-kg−1 i.p.): completely blocked | Effect on WIN55,212-2-induced catalepsy (mice [3]; 5 mg-kg−1 i.p.): reversed | Effect on total food consumption (Swiss mice [4]): mimicked
